# Results taken from ChEMBL document CHEMBL2390929, “New nitric oxide donating 1,2,4-triazole/oxime hybrids: synthesis, investigation of anti-inflammatory, ulceroginic liability and antiproliferative activities” (Bioorg Med Chem, 2013).
# How the values were obtained:
# Hs-578T = experiment: Cytotoxicity against human Hs578T cells assessed as cell growth at 10^-5 M after 48 hrs by SRB assay; type: functional; settings: read-out: Activity
# In short: (§1)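 NCI 60-cell-line primary one-dose screen across nine tumour subpanels. Compound added at a single concentration of 10^-5 M and cultures incubated 48 h. Endpoint was sulforhodamine B protein staining read spectrophotometrically, with growth expressed as percent of untreated control cells.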
# TK-10 = experiment: Cytotoxicity against human TK10 cells assessed as cell growth at 10^-5 M after 48 hrs by SRB assay; type: functional; settings: TK-10, 48 h, read-out: Activity
# In short: (§2)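 NCI-60 one-dose screen across nine tumour subpanels. Each agent added once at 10^-5 M, cultures incubated 48 h. Endpoint is sulforhodamine B protein staining read spectrophotometrically. Output is percent growth of treated cells relative to untreated controls.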
# IGROV-1 = experiment: Cytotoxicity against human IGROV1 cells assessed as cell growth at 10^-5 M after 48 hrs by SRB assay; type: functional; settings: IGROV-1, 48 h, read-out: Activity; in short: as §1
# SK-MEL-2 = experiment: Cytotoxicity against human SK-MEL-2 cells assessed as cell growth at 10^-5 M after 48 hrs by SRB assay; type: functional; settings: SK-MEL-2, 48 h, read-out: Activity; in short: as §1
# M14 = experiment: Cytotoxicity against human M14 cells assessed as cell growth at 10^-5 M after 48 hrs by SRB assay; type: functional; settings: M14, 48 h, read-out: Activity; in short: as §1
# SNB-75 = experiment: Cytotoxicity against human SNB75 cells assessed as cell growth at 10^-5 M after 48 hrs by SRB assay; type: functional; settings: SNB-75, 48 h, read-out: Activity; in short: as §2
# SF-268 = experiment: Cytotoxicity against human SF268 cells assessed as cell growth at 10^-5 M after 48 hrs by SRB assay; type: functional; settings: SF-268, 48 h, read-out: Activity; in short: as §1
# SW-620 = experiment: Cytotoxicity against human SW620 cells assessed as cell growth at 10^-5 M after 48 hrs by SRB assay; type: functional; settings: SW-620, 48 h, read-out: Activity; in short: as §2
# NCI-H460 = experiment: Cytotoxicity against human NCI-H460 cells assessed as cell growth at 10^-5 M after 48 hrs by SRB assay; type: functional; settings: NCI-H460, 48 h, read-out: Activity; in short: as §1
# NCI-H322M = experiment: Cytotoxicity against human NCI-H322M cells assessed as cell growth at 10^-5 M after 48 hrs by SRB assay; type: functional; settings: read-out: Activity; in short: as §1
# SR = experiment: Cytotoxicity against human SR cells assessed as cell growth at 10^-5 M after 48 hrs by SRB assay; type: functional; settings: read-out: Activity; in short: as §2
# Rattus norvegicus [1] = experiment: Antiinflammatory activity in albino rat assessed as inhibition of carrageenan-induced paw edema at 0.28 mmol/kg, po after 3 hrs relative to control; type: functional
# In short: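 Adult male albino rats (120–140 g), four per group, fasted 24 h with water allowed. Test agent suspended in 0.5% w/v aqueous CMC and given orally at 0.28 mmol/kg; controls received CMC alone. After 30 min, 0.1 mL fresh 1% carrageenan in saline was injected subplantar into the right hind paw and saline into the left. Paw thickness was measured by Vernier caliper; % inhibition = [(VR−VL)control − (VR−VL)treated]/(VR−VL)control ×100. Mean ± SEM, one-way ANOVA.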
# [2] = Induction of nitric oxide release in phosphate buffer at pH 7.4 at 0.1 mM after 3 hrs by Griess method in presence of 0.5 mM of N-acetylcysteine; type: physicochemical; settings: pH 7.4, 3 h, 100 µM
# In short: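 Compound in DMF diluted to final 10^-4 M in 1:1 50 mM phosphate buffer pH 7.4/MeOH with 5×10^-4 M N-acetylcysteine, 37 °C. Aliquot mixed with Griess reagent, 10 min at room temperature, A546 read. Nitrite quantified against sodium nitrite standards (10–80 nmol/mL); NO expressed as mol/mol. n = 4 reaction mixtures per compound.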
# Rattus norvegicus [3] = experiment: Gastrointestinal toxicity in albino rat assessed as histopathological analysis at 0.28 mmol/kg, po using haematoxylin and eosin staining by light microscopic analysis; type: organism-based; settings: in vivo
# In short: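 Adult male albino rats (120–140 g, Minia University), groups of four, fasted 24 h with water allowed. Oral dose 0.28 mmol/kg suspended in 0.5% aqueous CMC; vehicle-only controls. Gastric sections dewaxed, stained with haematoxylin 5–7 min, differentiated in 1% HCl/70% alcohol, counterstained with 1% eosin 10 min. Cleared in xylene, mounted, examined by light microscopy at ×400.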
SMILES,growth at 10 µM (Hs-578T),growth at 10 µM (TK-10),growth at 10 µM (IGROV-1),growth at 10 µM (SK-MEL-2),growth at 10 µM (M14),growth at 10 µM (SNB-75),growth at 10 µM (SF-268),growth at 10 µM (SW-620),growth at 10 µM (NCI-H460),growth at 10 µM (NCI-H322M),growth at 10 µM (SR),inhibition in vivo at 280 µmol/kg (Rattus norvegicus [1]),Activity [2],Activity (Rattus norvegicus [3])
COc1ccc(-c2nnc(SC/C(=N/O)c3ccccc3)n2-c2ccccc2)cc1OC,105%,123%,106%,116%,98.9%,91.4%,110%,110%,114%,103%,85.1%,67%,0.18 mol/mol,–
CCn1c(SC/C(=N/O)c2ccccc2)nnc1-c1ccccc1,101%,–,106%,108%,109%,87.8%,108%,98.7%,102%,–,94.8%,72%,0.12 mol/mol,–
C=CCn1c(SC/C(=N\O)c2ccccc2)nnc1-c1ccc(OC)c(OC)c1,97.3%,112%,97.6%,100%,123%,86.9%,105%,104%,105%,96.6%,109%,58%,0.17 mol/mol,–
O/N=C(/CSc1nnc(-c2ccccc2)n1-c1ccccc1)c1ccccc1,82.9%,–,108%,101%,103%,115%,104%,98.8%,97.3%,–,92.8%,65%,0.12 mol/mol,–
CCn1c(SC/C(=N/O)c2ccccc2)nnc1-c1ccc(OC)c(OC)c1,92.6%,106%,106%,105%,126%,90.3%,101%,106%,105%,99.4%,95.4%,71%,0.2 mol/mol,Non-toxic
COc1ccc(-c2nnc(SC/C(=N/O)c3ccccc3)n2-c2ccccc2)cc1,107%,113%,101%,106%,106%,103%,117%,114%,106%,102%,75.9%,63%,0.09 mol/mol,–
COc1cc(-c2nnc(SC/C(=N/O)c3ccccc3)n2-c2ccccc2)cc(OC)c1OC,103%,116%,99%,98.3%,108%,84.5%,114%,114%,110%,104%,74.8%,64%,0.12 mol/mol,–
